In paper PMC2886590 (Journal of molecular biology, 2010):

How the values were obtained:
MEIS1 promoter = assay: ChIP: MLL occupancy at MEIS1; assay type: cell-based; conditions: HA-tagged full-length MLL, 293T cells
Outline: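 293T cells were transfected with HA-tagged full-length MLL, wild type or point mutant, for two days. ChIP was then run with the indicated antibodies. Quantitative PCR was done on ChIP-bound and input DNA at the MEIS1 promoter, with a MEIS1 3' genomic region for comparison.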

[1] = test system: histone H3 tail (H3K4me3); assay type: binding; conditions: mutant PHD3; pull-down, microarray and NMR
Outline: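 GST-fused MLL PHD3 (residues 1565-1627), wild type or mutant, was expressed in E. coli BL21(DE3) pLysS and purified on glutathione resin. It was incubated with C-terminally biotinylated histone H3 tail peptides (residues 1-21) on streptavidin beads in 50 mM Tris pH 7.5, 150 mM NaCl, 0.05% NP-40. Beads were washed five times, and bound protein was detected by anti-GST western blot. GST-PHD3 without peptide served as control.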

H3K4me3 peptide = assay: NMR titration of PHD3 mutants with H3K4me3 peptide; assay type: binding; conditions: data not shown; for H3K4me3 binding of mutant (1H,15N HSQC): 0.2 mM 15N-labeled mutant PHD3, H3K4me3 12-mer peptide; for changes in 1H,15N HSQC spectra induced by H3K4me3 peptide: 0.2 mM 15N-labeled mutant PHD3
Outline: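 PHD3 finger (residues 1565-1627, wild type or mutant) was expressed as a GST fusion in E. coli BL21(DE3) pLysS grown in 15NH4Cl minimal medium. It was affinity-purified, GST-cleaved, size-exclusion purified and held in 25 mM d11-Tris pH 6.8, 150 mM KCl, 10 mM deuterated DTT and 7% 2H2O. 12-mer histone tail peptides were added stepwise to 0.2 mM protein, and normalized chemical shift changes were tracked in 1H,15N HSQC spectra.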

[2] = MLL protein levels by western blot; assay type: cell-based; conditions: 293T cells, Fig. 3B

Molecule | MEIS1 occupancy (MEIS1 promoter) | ability to recognize H3K4me3 [1] | H3K4me3 binding of mutant (1H,15N HSQC) (H3K4me3 peptide) | changes in 1H,15N HSQC spectra induced by H3K4me3 peptide (H3K4me3 peptide) | protein stability in vivo [2]
F1568A: MLL PHD3 point mutant (GST-PHD3 in vitro; engineered into full-length MLL in cells) (protein, left off: GST, end not stated, kept) KGNACPLCDKCYDDDDYESKMMQCGKCDRWVHSKCENLSDEMYEILSNLPESVAYTCVNCTER | also occupied the MEIS1 promoter |  |  |  | 
M1585A: "loss-of-function" MLL PHD3 point mutant (PHD3 in vitro; full-length MLL in cells) (protein, left off: GST, end not stated, kept) KGNFCPLCDKCYDDDDYESKAMQCGKCDRWVHSKCENLSDEMYEILSNLPESVAYTCVNCTER | also occupied the MEIS1 promoter | more severely compromised | binding was essentially abolished | small to negligible changes | 
Y1576A: MLL PHD3 finger point mutant, tested in vitro only (protein, left off: GST, end not stated, kept) KGNFCPLCDKCADDDDYESKMMQCGKCDRWVHSKCENLSDEMYEILSNLPESVAYTCVNCTER |  | more severely compromised | binding was essentially abolished | small to negligible changes | 

Further lines, with some results ahead:

MEIS1 occupancy (MEIS1 promoter) | ability to recognize H3K4me3 [1] | H3K4me3 binding of mutant (1H,15N HSQC) (H3K4me3 peptide) | Molecule | changes in 1H,15N HSQC spectra induced by H3K4me3 peptide (H3K4me3 peptide) | protein stability in vivo [2]
 | more severely compromised |  | W1594A: "loss-of-structure" MLL PHD3 point mutant (PHD3 in vitro; full-length MLL in cells) (protein, left off: GST, end not stated, kept) KGNFCPLCDKCYDDDDYESKMMQCGKCDRAVHSKCENLSDEMYEILSNLPESVAYTCVNCTER |  | reduced stability in vivo
also occupied the MEIS1 promoter |  |  | D1592A: MLL PHD3 point mutant, acidic residue replaced with Ala (PHD3 in vitro; full-length MLL in cells) (protein, left off: GST, end not stated, kept) KGNFCPLCDKCYDDDDYESKMMQCGKCARWVHSKCENLSDEMYEILSNLPESVAYTCVNCTER |  | 
